Measurements: ChEMBL document CHEMBL2401696, “Stereoselective synthesis and anti-proliferative effects on prostate cancer evaluation of 5-substituted-3,4-diphenylfuran-2-ones” (Eur J Med Chem, 2013)
Calls of active or inactive are those of the source. No cut-off for these calls is given here.

Tests used:
[1] = system: PC-3; assay: Antiproliferative activity against human PC3 cells expressing PCDNA after 72 hrs by MTT assay; type: functional, cell-based; conditions: PC-3, 72 h
Summary of the method: (§1)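 Cells (PC3 and its PCDNA- and SKP2-transfected lines, DU145) grown in RPMI 1640 with 10% FBS; G418 added for transfected lines. Exponential cells seeded 1 × 10⁴/well, 24 h at 37 °C, then fresh medium with compounds at several concentrations for 72 h. MTT 1–3 h at 37 °C, dissolved in 4% HCl/96% isopropanol, absorbance 570 nm. Triplicate per concentration; IC50 from dose–response curves.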

[2] = system: PC-3; assay: Antiproliferative activity against human PC3 cells expressing SKP2 after 72 hrs by MTT assay; type: functional, cell-based; conditions: PC-3, 72 h; summary of the method: as §1
[3] = biological target: T1, Prostaglandin G/H synthase 2 (Ovis aries, UniProt P79208); assay: Inhibition of ovine COX-2 assessed as using arachidonic acid as substrate preincubated for 5 mins prior to substrate addition measured […] by enzyme immunoassay
T1 sequence (P79208 whole entry): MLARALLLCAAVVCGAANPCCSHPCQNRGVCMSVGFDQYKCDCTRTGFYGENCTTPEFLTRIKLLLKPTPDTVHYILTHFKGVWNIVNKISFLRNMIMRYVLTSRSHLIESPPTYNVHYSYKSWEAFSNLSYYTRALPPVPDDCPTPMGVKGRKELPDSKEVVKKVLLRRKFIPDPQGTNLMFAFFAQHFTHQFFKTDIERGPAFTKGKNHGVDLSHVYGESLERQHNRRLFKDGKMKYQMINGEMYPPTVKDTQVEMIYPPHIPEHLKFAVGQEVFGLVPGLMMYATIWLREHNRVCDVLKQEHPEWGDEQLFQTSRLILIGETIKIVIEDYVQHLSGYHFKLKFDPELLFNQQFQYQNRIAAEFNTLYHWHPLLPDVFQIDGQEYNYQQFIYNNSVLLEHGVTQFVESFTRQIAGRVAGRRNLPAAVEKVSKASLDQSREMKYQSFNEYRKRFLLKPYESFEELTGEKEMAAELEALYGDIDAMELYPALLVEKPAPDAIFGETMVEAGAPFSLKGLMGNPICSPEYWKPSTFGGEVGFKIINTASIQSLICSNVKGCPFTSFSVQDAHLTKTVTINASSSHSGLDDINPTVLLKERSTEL

[4] = biological target: T2, Prostaglandin G/H synthase 1 (Ovis aries) (UniProt P05979); assay: Inhibition of ovine COX-1 assessed as using arachidonic acid as substrate at 10 uM preincubated for 5 mins prior to substrate addition […] by enzyme immunoassay relative to control
T2 sequence (whole entry): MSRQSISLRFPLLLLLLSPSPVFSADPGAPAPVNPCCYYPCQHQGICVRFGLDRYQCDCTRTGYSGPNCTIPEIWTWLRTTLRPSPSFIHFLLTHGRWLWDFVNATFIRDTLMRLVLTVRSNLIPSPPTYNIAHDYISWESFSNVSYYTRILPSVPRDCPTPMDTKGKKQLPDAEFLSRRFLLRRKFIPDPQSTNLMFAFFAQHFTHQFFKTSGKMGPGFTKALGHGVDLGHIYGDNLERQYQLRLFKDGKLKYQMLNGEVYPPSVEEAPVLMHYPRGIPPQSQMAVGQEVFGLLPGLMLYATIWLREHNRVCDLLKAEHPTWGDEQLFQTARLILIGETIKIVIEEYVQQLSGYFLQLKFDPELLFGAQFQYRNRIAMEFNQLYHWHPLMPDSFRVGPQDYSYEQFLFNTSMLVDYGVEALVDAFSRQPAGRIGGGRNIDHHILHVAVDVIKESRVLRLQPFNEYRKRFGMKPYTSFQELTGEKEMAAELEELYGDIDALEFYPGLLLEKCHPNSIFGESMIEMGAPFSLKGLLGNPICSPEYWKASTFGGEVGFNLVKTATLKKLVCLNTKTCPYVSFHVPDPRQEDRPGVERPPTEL

[5] = biological target: T3, Prostaglandin G/H synthase 2 (Ovis aries) (UniProt P79208); assay: Inhibition of ovine COX-2 assessed as using arachidonic acid as substrate at 10 uM preincubated for 5 mins prior to substrate addition measured after 2 mins by enzyme immunoassay relative to control
T3 sequence (whole entry): T1 sequence (P79208 whole entry)

[6] = system: PC-3; assay: Antiproliferative activity against human PC3 cells after 72 hrs by MTT assay; type: functional, cell-based; conditions: PC-3, 72 h; summary of the method: as §1
[7] = system: DU-145; assay: Antiproliferative activity against human DU145 cells after 72 hrs by MTT assay; type: functional, cell-based; conditions: DU-145, 72 h; summary of the method: as §1
[8] = biological target: T3, Prostaglandin G/H synthase 2 (Ovis aries); assay: Inhibition of ovine COX-2 assessed as using arachidonic acid as substrate at 10 uM preincubated for 5 mins prior to substrate addition measured after 2 hrs by enzyme immunoassay relative to control; conditions: in the assay text read “after 2 mins” for “after 2 hrs”
Summary of the method: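 Ovine COX-1 or COX-2 with heme in 0.1 M Tris-HCl pH 8.0, 5 mM EDTA, 2 mM phenol; compound (0.001–100 µM final, DMSO stocks) preincubated 5 min at 37 °C, then arachidonic acid added, stopped with 1 M HCl after 2 min. PGF2α (SnCl2 reduction) quantified by competitive EIA at 412 nm; % inhibition vs controls; mean of two determinations.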

[9] = system: DU-145; assay: Cell cycle arrest in human DU145 cells assessed as accumulation at G2/M phase at 15 uM after 12 hrs by propidium iodide staining-based flow cytometric analysis (reference value: 10.97%); type: functional
[10] = system: DU-145; assay: Cell cycle arrest in human DU145 cells assessed as accumulation at G0/G1 phase after 12 hrs by propidium iodide staining-based flow cytometric analysis; type: functional
[11] = system: DU-145; assay: Induction of apoptosis in human DU145 cells assessed as chromosomal condensation at 5 to 20 uM after 48 hrs by DAPI staining-based fluorescence microscopic analysis; type: functional, cell-based
Summary of the method: (§2)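 DU145 seeded 2 × 10⁴ per 60-mm plate, 24 h, then treated 48 h; PBS-washed twice, fixed 3.7% paraformaldehyde 10 min at room temperature, DAPI-stained 10 min at room temperature; nuclei scored for chromatin condensation and apoptotic bodies.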

[12] = system: DU-145; assay: Induction of apoptosis in human DU145 cells assessed as formation of apoptotic bodies at 5 to 20 uM after 48 hrs by DAPI staining-based fluorescence microscopic analysis; type: functional, cell-based; summary of the method: as §2
[13] = system: DU-145; assay: Cell cycle arrest in human DU145 cells assessed as accumulation at S phase at 15 uM after 12 hrs by propidium iodide staining-based flow cytometric analysis (reference value: 44.93%); type: functional
[14] = system: DU-145; assay: Cell cycle arrest in human DU145 cells assessed as accumulation at G0/G1 phase at 5 uM after 12 hrs by propidium iodide staining-based flow cytometric analysis (reference value: 40.91%); type: functional
[15] = system: DU-145; assay: Cell cycle arrest in human DU145 cells assessed as accumulation at S phase at 5 uM after 12 hrs by propidium iodide staining-based flow cytometric analysis (reference value: 44.93%); type: functional
[16] = system: DU-145; assay: Cell cycle arrest in human DU145 cells assessed as accumulation at G0/G1 phase at 20 uM after 12 hrs by propidium iodide staining-based flow cytometric analysis (reference value: 40.91%); type: functional
[17] = system: DU-145; assay: Cell cycle arrest in human DU145 cells assessed as accumulation at G0/G1 phase at 15 uM after 12 hrs by propidium iodide staining-based flow cytometric analysis (reference value: 40.91%); type: functional
[18] = system: DU-145; assay: Cell cycle arrest in human DU145 cells assessed as accumulation at S phase at 20 uM after 12 hrs by propidium iodide staining-based flow cytometric analysis (reference value: 44.93%); type: functional
[19] = system: DU-145; assay: Cell cycle arrest in human DU145 cells assessed as accumulation at G2/M phase at 20 uM after 12 hrs by propidium iodide staining-based flow cytometric analysis (reference value: 10.97%); type: functional
[20] = system: DU-145; assay: Cell cycle arrest in human DU145 cells assessed as accumulation at G2/M phase at 5 uM after 12 hrs by propidium iodide staining-based flow cytometric analysis (reference value: 10.97%); type: functional
[21] = biological target: T4, Prostaglandin G/H synthase 1 (Ovis aries, UniProt P05979); assay: Inhibition of ovine COX-1 assessed as using arachidonic acid as substrate preincubated for 5 mins prior to substrate addition […] by enzyme immunoassay
T4 sequence (P05979 whole entry): T2 sequence (whole entry)

IC50 [1] [µM] | IC50 [2] [µM] | IC50 [3] [µM] | inhibition [4] | inhibition [5] [%] | IC50 [6] [µM] | IC50 [7] [µM] | inhibition [8] | Structure (SMILES) | other results
25.5 | 45.8 | 14.6 | inactive | 44.2 | > 50 | > 50 |  | COc1ccccc1/C=C1\OC(=O)C(c2ccccc2Cl)=C1c1ccc(S(C)(=O)=O)cc1 | 
> 50 | 5.48 | 7.3 |  |  | > 50 | > 50 | 59.1% | CS(=O)(=O)c1ccc(C2=C(c3ccccc3Cl)C(=O)O/C2=C\c2ccccc2)cc1 | 
5.17 | 5.09 | 12.1 |  |  | 20 | 25 | 43.3% | COC1(C)OC(=O)C(c2ccccc2Cl)=C1c1ccc(S(C)(=O)=O)cc1 (stereo not given) | Activity [9]: 7.53%; Activity [10]: Dose-dependent effect; Activity [11]: Active; Activity [12]: Active; Activity [13]: 29.17%; Activity [14]: 42.22%; Activity [15]: 43.24%; Activity [16]: 64.51%; Activity [17]: 60%; Activity [18]: 27.26%; Activity [19]: 6.28%; Activity [20]: 10.97%
40.5 | 15.4 |  | 18.6% | 24.1 | > 50 | > 50 |  | CC(C)=C1OC(=O)C(c2ccccc2Cl)=C1c1ccc(S(C)(=O)=O)cc1 | 
> 50 | > 50 | 9.2 | 28.5% |  |  |  | 66.9% | CS(=O)(=O)c1ccc(C2=C(c3ccc(F)cc3)C(=O)OC2)cc1 | 
> 50 | > 50 |  | 65.9% |  |  |  | 16.7% | COc1ccc(/C=C2\OC(=O)C(c3ccccc3)=C2c2ccc(S(C)(=O)=O)cc2)cc1 | IC50 [21]: 8.2 µM
> 50 | 10.7 | 17.6 |  |  | > 50 | > 50 | 43.6% | COc1cc(/C=C2\OC(=O)C(c3ccc(F)cc3)=C2c2ccc(S(C)(=O)=O)cc2)ccc1O | 
> 80 | > 90 | 3 | 71% | 72.6 |  |  |  | COc1ccccc1/C=C1\OC(=O)C(c2ccccc2)=C1c1ccc(S(C)(=O)=O)cc1 | IC50 [21]: 3.1 µM
> 50 | > 50 |  | 61.2% |  |  |  | inactive | COc1ccc(/C=C2\OC(=O)C(c3ccccc3Cl)=C2c2ccc(S(C)(=O)=O)cc2)cc1 | IC50 [21]: 8.5 µM
18.2 | 25.1 | 13.9 | inactive |  | > 50 | > 50 | 45.6% | COc1ccccc1/C=C1\OC(=O)C(c2ccc(F)cc2)=C1c1ccc(S(C)(=O)=O)cc1 | 
> 50 | > 50 | 7.1 | 7.01% | 59.2 |  |  |  | CS(=O)(=O)c1ccc(C2=C(c3ccccc3Cl)C(=O)O/C2=C\c2cccc([N+](=O)[O-])c2)cc1 | 
> 50 | > 50 |  | inactive | 32.7 |  |  |  | CS(=O)(=O)c1ccc(C2=C(c3ccccc3Cl)C(=O)O/C2=C\c2ccc(Cl)cc2)cc1 | 
